Assay results from ChEMBL document CHEMBL5260840 (J Med Chem, 2019).

Experiments:
[1] = target: T1, von Hippel-Lindau disease tumor suppressor/Bromodomain-containing protein 9 (Homo sapiens) (UniProt Q9H8M2+P40337); test: PROTAC activity at VHL/BRD9 in human Ri-1 cells assessed as remaining BRD9 protein level at 1 uM incubated for 2 hrs by Western blot analysis relative to control; format: cell-based
Method in brief: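 Ri-1 cells exposed to compound for the stated time before harvest; BRD9, BRD7 and β-actin measured by Western blot, band intensities quantified and set against DMSO-treated control.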

[2] = target: T2, von Hippel-Lindau disease tumor suppressor/Bromodomain-containing protein 7 (Homo sapiens) (UniProt Q9NPI1+P40337); test: PROTAC activity at VHL/BRD7 in human HeLa cells assessed as remaining BRD7 protein level at 1 uM incubated for 4 hrs by Western blot analysis relative to control; format: cell-based
T2 sequence (P40337 whole entry, looked up): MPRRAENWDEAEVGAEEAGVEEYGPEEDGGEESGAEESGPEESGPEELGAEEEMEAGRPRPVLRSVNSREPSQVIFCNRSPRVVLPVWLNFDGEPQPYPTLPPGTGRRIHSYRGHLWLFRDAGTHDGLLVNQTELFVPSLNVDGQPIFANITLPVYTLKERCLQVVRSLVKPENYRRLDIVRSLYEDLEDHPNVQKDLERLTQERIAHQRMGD
T2 sequence (Q9NPI1 whole entry, looked up): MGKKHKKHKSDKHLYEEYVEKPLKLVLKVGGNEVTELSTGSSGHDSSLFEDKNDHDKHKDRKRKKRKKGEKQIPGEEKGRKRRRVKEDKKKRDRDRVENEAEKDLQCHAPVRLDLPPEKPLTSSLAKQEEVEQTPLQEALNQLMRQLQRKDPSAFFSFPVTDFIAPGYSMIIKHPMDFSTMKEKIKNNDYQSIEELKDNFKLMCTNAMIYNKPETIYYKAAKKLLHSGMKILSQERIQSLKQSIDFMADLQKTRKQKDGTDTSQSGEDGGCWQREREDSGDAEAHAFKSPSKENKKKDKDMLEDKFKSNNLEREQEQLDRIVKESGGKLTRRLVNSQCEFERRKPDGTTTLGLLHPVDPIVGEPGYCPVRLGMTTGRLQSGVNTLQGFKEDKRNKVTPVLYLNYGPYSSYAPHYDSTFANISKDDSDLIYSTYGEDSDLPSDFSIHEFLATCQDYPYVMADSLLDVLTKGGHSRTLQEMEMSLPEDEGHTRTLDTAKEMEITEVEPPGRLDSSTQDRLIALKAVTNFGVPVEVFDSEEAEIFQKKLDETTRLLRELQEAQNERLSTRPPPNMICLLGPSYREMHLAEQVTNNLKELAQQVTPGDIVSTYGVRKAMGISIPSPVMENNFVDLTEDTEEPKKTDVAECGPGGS

[3] = target: T2, von Hippel-Lindau disease tumor suppressor/Bromodomain-containing protein 7 (Homo sapiens); test: PROTAC activity at VHL/BRD7 in human Ri-1 cells assessed as remaining BRD7 protein level at 1 uM incubated for 2 hrs by Western blot analysis relative to control; format: cell-based
[4] = target: T3, Protein cereblon/Bromodomain-containing protein 9 (Homo sapiens) (UniProt Q9H8M2+Q96SW2); test: PROTAC activity at CRBN/BRD9 in human HeLa cells assessed as remaining BRD9 protein level at 1 uM incubated for 4 hrs by Western blot analysis relative to control; format: cell-based
T3 sequence (Q96SW2 whole entry, looked up): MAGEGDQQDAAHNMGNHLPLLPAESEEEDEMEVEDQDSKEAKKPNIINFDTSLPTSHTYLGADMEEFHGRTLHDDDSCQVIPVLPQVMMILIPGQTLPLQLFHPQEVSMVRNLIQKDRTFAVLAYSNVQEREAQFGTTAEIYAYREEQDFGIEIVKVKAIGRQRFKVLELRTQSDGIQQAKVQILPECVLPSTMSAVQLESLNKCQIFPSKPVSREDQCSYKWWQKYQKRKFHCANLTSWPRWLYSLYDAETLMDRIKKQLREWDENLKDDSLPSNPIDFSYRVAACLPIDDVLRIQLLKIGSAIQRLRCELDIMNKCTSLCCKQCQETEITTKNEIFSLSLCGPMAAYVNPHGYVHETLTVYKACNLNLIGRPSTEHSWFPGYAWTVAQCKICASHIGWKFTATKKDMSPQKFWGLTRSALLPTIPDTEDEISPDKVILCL
T3 sequence (Q9H8M2 whole entry, looked up): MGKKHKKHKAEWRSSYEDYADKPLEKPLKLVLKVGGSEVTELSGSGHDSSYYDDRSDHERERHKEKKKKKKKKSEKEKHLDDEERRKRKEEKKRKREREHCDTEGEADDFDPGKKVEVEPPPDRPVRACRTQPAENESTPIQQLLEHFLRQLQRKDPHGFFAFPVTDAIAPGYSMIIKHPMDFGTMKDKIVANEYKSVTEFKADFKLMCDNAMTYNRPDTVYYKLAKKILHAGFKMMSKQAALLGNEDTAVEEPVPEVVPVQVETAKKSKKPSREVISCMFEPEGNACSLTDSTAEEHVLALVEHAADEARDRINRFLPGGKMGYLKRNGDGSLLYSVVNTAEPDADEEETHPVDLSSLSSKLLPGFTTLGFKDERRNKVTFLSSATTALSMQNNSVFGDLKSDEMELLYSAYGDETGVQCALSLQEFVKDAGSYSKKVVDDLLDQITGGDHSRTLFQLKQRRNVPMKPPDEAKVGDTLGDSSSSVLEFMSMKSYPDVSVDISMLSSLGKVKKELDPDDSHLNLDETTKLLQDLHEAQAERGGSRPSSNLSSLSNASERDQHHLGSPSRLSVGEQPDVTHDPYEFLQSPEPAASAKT
Method in brief: (§1)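 Cells given 1 µM compound before harvest: HeLa 4 h, RI-1 2 h and 8 h. BRD9, BRD7 and β-actin detected by Western blot; band intensities quantified.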

[5] = target: T3, Protein cereblon/Bromodomain-containing protein 9 (Homo sapiens); test: PROTAC activity at CRBN/BRD9 in human HeLa cells assessed as remaining BRD9 protein level at 1 uM incubated for 16 hrs by Western blot analysis relative to control; format: cell-based
Method in brief: (§2)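 HeLa cells given 1 µM compound for 16 h before harvest. BRD9, BRD7 and β-actin detected by Western blot; band intensities quantified.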

[6] = target: T4, Protein cereblon/Bromodomain-containing protein 7 (Homo sapiens) (UniProt Q9NPI1+Q96SW2); test: PROTAC activity at CRBN/BRD7 in human HeLa cells assessed as remaining BRD7 protein level at 1 uM incubated for 4 hrs by Western blot analysis relative to control; format: cell-based; method in brief: as §1
T4 sequence (Q96SW2 whole entry, looked up): as the sequence (Q96SW2 whole entry, looked up) above
T4 sequence (Q9NPI1 whole entry, looked up): as the sequence (Q9NPI1 whole entry, looked up) above

[7] = target: T4, Protein cereblon/Bromodomain-containing protein 7 (Homo sapiens); test: PROTAC activity at CRBN/BRD7 in human HeLa cells assessed as remaining BRD7 protein level at 1 uM incubated for 16 hrs by Western blot analysis relative to control; format: cell-based; method in brief: as §2
[8] = target: T2, von Hippel-Lindau disease tumor suppressor/Bromodomain-containing protein 7 (Homo sapiens); test: PROTAC activity at VHL/BRD7 in human HeLa cells assessed as remaining BRD7 protein level at 1 uM incubated for 16 hrs by Western blot analysis relative to control; format: cell-based
[9] = target: T1, von Hippel-Lindau disease tumor suppressor/Bromodomain-containing protein 9 (Homo sapiens); test: PROTAC activity at VHL/BRD9 in human HeLa cells assessed as remaining BRD9 protein level at 1 uM incubated for 16 hrs by Western blot analysis relative to control; format: cell-based
Method in brief: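 HeLa cells treated with compound for the stated time before harvest; BRD9, BRD7 and β-actin detected by Western blot with β-actin loading control; band intensities quantified.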

A204 = test: Antiproliferative activity against human A204 cells assessed as inhibition of cell growth incubated for 7 days by CellTiterGlo assay; format: functional, cell-based; conditions: A204, 168 h
EOL1 = test: Antiproliferative activity against human EOL1 cells assessed as inhibition of cell growth incubated for 7 days by CellTiterGlo assay; format: functional, cell-based; conditions: EOL1, 168 h

T1 sequence (P40337 whole entry, looked up): as the sequence (P40337 whole entry, looked up) above
T1 sequence (Q9H8M2 whole entry, looked up): as the sequence (Q9H8M2 whole entry, looked up) above

| SMILES | Activity [1] [%] | Activity [2] [%] | Activity [3] [%] | other results |
| --- | --- | --- | --- | --- |
| COc1cc(-c2cn(C)c(=O)c3cnccc23)c(OC)cc1CN1CC(NC(=O)COCCOc2cc(-c3scnc3C)ccc2CNC(=O)[C@@H]2C[C@@H](O)CN2C(=O)[C@@H](NC(=O)C2(F)CC2)C(C)(C)C)C1 | 99 | 158 | 112 |  |
| COc1cc(-c2cn(C)c(=O)c3cnccc23)cc(OC)c1CN1CCN(CCOCCOCCOCCOCC(=O)NCCNc2cccc3c2C(=O)N(C2CCC(=O)NC2=O)C3=O)CC1 (stereo not given) |  |  |  | Activity [4]: 19%; Activity [5]: 11%; Activity [6]: 106%; Activity [7]: 94% |
| COc1cc(-c2cn(C)c(=O)c3cnccc23)cc(OC)c1CN1CC(NC(=O)COCCOCCOc2cc(-c3scnc3C)ccc2CNC(=O)[C@@H]2C[C@@H](O)CN2C(=O)[C@@H](NC(=O)C2(F)CC2)C(C)(C)C)C1 | 95 | 53 | 92 |  |
| COc1cc(-c2cn(C)c(=O)c3cnccc23)cc(OC)c1CN(C)CC(=O)NCCOCCOCCNc1cccc2c1C(=O)N(C1CCC(=O)NC1=O)C2=O (stereo not given) |  |  |  | IC50 (A204): 89.8 nM; IC50 (EOL1): 4.87 nM |
| COc1cc(-c2cn(C)c(=O)c3cnccc23)cc(OC)c1CN1CCN(CCOCCOCCOCCOCCOc2cc(-c3scnc3C)ccc2CNC(=O)[C@@H]2C[C@@H](O)CN2C(=O)[C@@H](NC(C)=O)C(C)(C)C)CC1 |  | 109 |  | Activity [8]: 98%; Activity [9]: 114% |
| COc1cc(-c2cn(C)c(=O)c3cnccc23)cc(OC)c1CN1CC(NC(=O)CCCCOCCOc2cc(-c3scnc3C)ccc2CNC(=O)[C@@H]2C[C@@H](O)CN2C(=O)[C@@H](NC(=O)C2(F)CC2)C(C)(C)C)C1 | 92 | 31 | 106 |  |
| COc1cc(-c2cn(C)c(=O)c3cnccc23)cc(OC)c1CN1CC(NC(=O)COCCOCCOCCOc2cc(-c3scnc3C)ccc2CNC(=O)[C@@H]2C[C@@H](O)CN2C(=O)[C@@H](NC(=O)C2(F)CC2)C(C)(C)C)C1 | 89 | 103 | 98 |  |
| COc1cc(-c2cn(C)c(=O)c3cnccc23)cc(OC)c1CN1CC(NC(=O)CCCCOc2cc(-c3scnc3C)ccc2CNC(=O)[C@@H]2C[C@@H](O)CN2C(=O)[C@@H](NC(=O)C2(F)CC2)C(C)(C)C)C1 | 68 | 25 | 70 |  |
| COc1cc(-c2cn(C)c(=O)c3cnccc23)cc(OC)c1CN1CCN(CCOCCOCCOCC(=O)N[C@H](C(=O)N2C[C@H](O)C[C@H]2C(=O)NCc2ccc(-c3scnc3C)cc2)C(C)(C)C)CC1 |  | 107 |  | Activity [8]: 106%; Activity [9]: 95% |
| COc1cc(-c2cn(C)c(=O)c3cnccc23)cc(OC)c1CN1CCN(CCCCCOCCOCC(=O)N[C@H](C(=O)N2C[C@H](O)C[C@H]2C(=O)NCc2ccc(-c3scnc3C)cc2)C(C)(C)C)CC1 |  | 106 |  | Activity [8]: 80%; Activity [9]: 61% |
| COc1cc(-c2cn(C)c(=O)c3cnccc23)c(OC)cc1CN1CC(NC(=O)CCCCOc2cc(-c3scnc3C)ccc2CNC(=O)[C@@H]2C[C@@H](O)CN2C(=O)[C@@H](NC(=O)C2(F)CC2)C(C)(C)C)C1 | 110 | 54 | 131 |  |
| COc1cc(-c2cn(C)c(=O)c3cnccc23)cc(OC)c1CN1CCN(CCOCCOCCOCCOCCOCC(=O)N[C@H](C(=O)N2C[C@H](O)C[C@H]2C(=O)NCc2ccc(-c3scnc3C)cc2)C(C)(C)C)CC1 |  | 104 |  | Activity [8]: 54%; Activity [9]: 112% |
| COc1cc(-c2cn(C)c(=O)c3cnccc23)cc(OC)c1CN(C)C |  | 90 |  | IC50 (A204): 372 nM; IC50 (EOL1): 89.3 nM |
| COc1cc(-c2cn(C)c(=O)c3cnccc23)cc(OC)c1CN1CC(NC(=O)COCCOc2cc(-c3scnc3C)ccc2CNC(=O)[C@@H]2C[C@@H](O)CN2C(=O)[C@@H](NC(=O)C2(F)CC2)C(C)(C)C)C1 | 109 | 29 | 125 |  |
| COc1cc(-c2cn(C)c(=O)c3cnccc23)cc(OC)c1CN1CCN(C(=O)COCCOCCOCN[C@H](C(=O)N2C[C@H](O)C[C@H]2C(=O)NCc2ccc(-c3scnc3C)cc2)C(C)(C)C)CC1 |  |  |  | Activity [8]: 113%; Activity [9]: 73% |
| COc1cc(-c2cn(C)c(=O)c3cnccc23)c(OC)cc1CN(C)C |  |  |  | IC50 (A204): 3550 nM; IC50 (EOL1): 339 nM |
| COc1cc(-c2cn(C)c(=O)c3cnccc23)cc(OC)c1CN1CCN(CCOCCOCCOc2cc(-c3scnc3C)ccc2CNC(=O)[C@@H]2C[C@@H](O)CN2C(=O)[C@@H](NC(C)=O)C(C)(C)C)CC1 |  | 95 |  | Activity [8]: 107%; Activity [9]: 156% |
| COc1cc(-c2cn(C)c(=O)c3cnccc23)cc(OC)c1CN1CCN(CCOCCOCCOc2cc(-c3scnc3C)ccc2CNC(=O)[C@@H]2C[C@@H](O)CN2C(=O)[C@@H](NC(=O)C2(C#N)CC2)C(C)(C)C)CC1 |  | 88 |  | Activity [8]: 187%; Activity [9]: 63% |
| COc1cc(-c2cn(C)c(=O)c3cnccc23)c(OC)cc1CN1CC(NC(=O)COCCOCCOc2cc(-c3scnc3C)ccc2CNC(=O)[C@@H]2C[C@@H](O)CN2C(=O)[C@@H](NC(=O)C2(F)CC2)C(C)(C)C)C1 | 103 | 280 | 120 |  |
| COc1cccc2c1C(=O)c1c(O)c3c(c(O)c1C2=O)C[C@@](O)(C(=O)CO)C[C@@H]3O[C@H]1C[C@H](N)[C@H](O)[C@H](C)O1 [DOXORUBICIN] |  |  |  | IC50 (A204): 6.48 nM; IC50 (EOL1): 1.27 nM |
| COc1cc(-c2cn(C)c(=O)c3cnccc23)c(OC)cc1CN1CC(NC(=O)CCCCOCCOc2cc(-c3scnc3C)ccc2CNC(=O)[C@@H]2C[C@@H](O)CN2C(=O)[C@@H](NC(=O)C2(F)CC2)C(C)(C)C)C1 | 94 | 250 | 97 |  |

Second part, led by results:

| Activity [1] [%] | Activity [2] [%] | Activity [3] [%] | SMILES | other results |
| --- | --- | --- | --- | --- |
|  | 89 |  | COc1cc(-c2cn(C)c(=O)c3cnccc23)cc(OC)c1CN1CCN(CCOCCOCCOCCOCCOc2cc(-c3scnc3C)ccc2CNC(=O)[C@@H]2C[C@@H](O)CN2C(=O)[C@@H](NC(=O)C2(C#N)CC2)C(C)(C)C)CC1 | Activity [8]: 124%; Activity [9]: 98% |
|  | 110 |  | COc1cc(-c2cn(C)c(=O)c3cnccc23)cc(OC)c1CN1CCN(CCOCCOCCOCCOCCOc2cc(-c3scnc3C)ccc2CNC(=O)[C@@H]2C[C@@H](O)CN2C(=O)[C@@H](NC(=O)C2(F)CC2)C(C)(C)C)CC1 | Activity [8]: 163%; Activity [9]: 97% |
| 127 | 206 | 134 | COc1cc(-c2cn(C)c(=O)c3cnccc23)c(OC)cc1CN1CCN(CCOCCOCCOCCOc2cc(-c3scnc3C)ccc2CNC(=O)[C@@H]2C[C@@H](O)CN2C(=O)[C@@H](NC(=O)C2(F)CC2)C(C)(C)C)CC1 |  |
| 105 | 182 | 125 | COc1cc(-c2cn(C)c(=O)c3cnccc23)cc(OC)c1CN1CCN(CCOCCOCCOCCOc2cc(-c3scnc3C)ccc2CNC(=O)[C@@H]2C[C@@H](O)CN2C(=O)[C@@H](NC(=O)C2(F)CC2)C(C)(C)C)CC1 |  |
| 94 | 3 | 98 | COc1cc(-c2cn(C)c(=O)c3cnccc23)c(OC)cc1CN1CCN(CCOCCOc2cc(-c3scnc3C)ccc2CNC(=O)[C@@H]2C[C@@H](O)CN2C(=O)[C@@H](NC(=O)C2(F)CC2)C(C)(C)C)CC1 |  |
| 125 | 126 | 149 | COc1cc(-c2cn(C)c(=O)c3cnccc23)c(OC)cc1CN1CCN(CCOCCOCCOc2cc(-c3scnc3C)ccc2CNC(=O)[C@@H]2C[C@@H](O)CN2C(=O)[C@@H](NC(=O)C2(F)CC2)C(C)(C)C)CC1 |  |
| 89 | 336 | 102 | COc1cc(-c2cn(C)c(=O)c3cnccc23)c(OC)cc1CN1CCN(CCCCCOCCOc2cc(-c3scnc3C)ccc2CNC(=O)[C@@H]2C[C@@H](O)CN2C(=O)[C@@H](NC(=O)C2(F)CC2)C(C)(C)C)CC1 |  |
| 65 | 151 | 65 | COc1cc(-c2cn(C)c(=O)c3cnccc23)c(OC)cc1CN1CCN(CCCCCOc2cc(-c3scnc3C)ccc2CNC(=O)[C@@H]2C[C@@H](O)CN2C(=O)[C@@H](NC(=O)C2(F)CC2)C(C)(C)C)CC1 |  |
| 69 | 98 | 83 | COc1cc(-c2cn(C)c(=O)c3cnccc23)cc(OC)c1CN1CCN(CCCCCOCCOc2cc(-c3scnc3C)ccc2CNC(=O)[C@@H]2C[C@@H](O)CN2C(=O)[C@@H](NC(=O)C2(F)CC2)C(C)(C)C)CC1 |  |
| 95 | 138 | 85 | COc1cc(-c2cn(C)c(=O)c3cnccc23)c(OC)cc1CN1CC(NC(=O)COCCOCCOCCOc2cc(-c3scnc3C)ccc2CNC(=O)[C@@H]2C[C@@H](O)CN2C(=O)[C@@H](NC(=O)C2(F)CC2)C(C)(C)C)C1 |  |
